Assay results from ChEMBL document CHEMBL1139206, “Evaluation of nitrate-substituted pseudocholine esters of aspirin as potential nitro-aspirins” (Bioorg Med Chem Lett, 2007).

Columns and labels:
Plasma = assay: Stability in human plasma assessed as aspirin production at pH 7.4; type: ADME, cell-free
Outline: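 Test ester incubated in dilute (10%) buffered human plasma, pH 7.4, 37 °C. Products (parent ester, deacetylated salicylate ester, aspirin, salicylic acid) were followed over time by RP-HPLC with PDA detection; salicylate esters read at 296 nm. Disappearance fitted to pseudo-first-order kinetics, half-life = 0.693/k_obs. Aspirin yield expressed on a molar basis.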

Homo sapiens = species: Homo sapiens; assay: Stability in human plasma assessed as hydrolysis half life

Structure (SMILES) | Activity (Plasma) [%] | half-life (Homo sapiens) [min]
CC(=O)Oc1ccccc1C(=O)OCCO[N+](=O)[O-] | < 0.5 | 1.6
CC(=O)Oc1ccccc1C(=O)OC(C)CO[N+](=O)[O-] (configuration not stated) | < 0.5 | 1.47
CC(=O)Oc1ccccc1C(=O)OCC(=O)N(C)CCO[N+](=O)[O-] | < 0.5 | 1.17
CCN(CCO[N+](=O)[O-])C(=O)COC(=O)c1ccccc1OC(C)=O | < 0.5 | 1.03
CCCN(CCO[N+](=O)[O-])C(=O)COC(=O)c1ccccc1OC(C)=O | < 0.5 | 1.15
CC(=O)Oc1ccccc1C(=O)OCC(=O)N(CCO[N+](=O)[O-])CC[N+](=O)[O-] | < 0.5 | 6.12
CC(=O)Oc1ccccc1C(=O)OCCN(C)CCO[N+](=O)[O-] | < 0.5 | 0.35
CCN(CCOC(=O)c1ccccc1OC(C)=O)CCO[N+](=O)[O-] | < 0.5 | 1.05
CCCN(CCOC(=O)c1ccccc1OC(C)=O)CCO[N+](=O)[O-] | 9.2 | 0.65
CC(=O)Oc1ccccc1C(=O)OCCN(CCO[N+](=O)[O-])CCO[N+](=O)[O-] | < 0.5 | 1.12
CC(=O)Oc1ccccc1C(=O)OCCCO[N+](=O)[O-] | < 0.5 | 2.23
